Measured values as given in ChEMBL document CHEMBL4020704, “Metabolite diversification by cultivation of the endophytic fungus Dothideomycete sp. in halogen containing media: Cultivation of terrestrial fungus in seawater” (Bioorg Med Chem, 2017).
Values after ≈ are worked out from the molar mass of the structure shown. Active and inactive are the calls of the source. The calls are words filed in the database; no cut-off is given here.

Legend:
[1] = test system: MOLT-3; assay: Cytotoxic activity against human MOLT3 cells by XTT assay; format: functional, cell-based
In short: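 Non-adherent MOLT-3 leukemia cells, viability read by XTT assay. Etoposide served as reference drug. IC50 determined.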

[2] = test system: HuCC-A1; assay: Cytotoxic activity against human HuCCa1 cells by MTT assay; format: functional, cell-based
In short: (§1)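 Adherent cancer cell lines, viability read by MTT assay. Doxorubicin served as reference drug for A549, HepG2 and HuCCA-1, and etoposide also for HepG2. IC50 determined.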

[3] = test system: Staphylococcus aureus; assay: Antibacterial activity against Staphylococcus aureus after 20 hrs by broth microdilution method; format: functional
In short: (§2)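 Compounds dissolved in DMSO and two-fold serially diluted in 96-well plates, with final DMSO ≤0.5% (v/v). Inocula prepared in normal saline and adjusted to 0.5 McFarland turbidity. Plates incubated at 36 °C for 20 h, then absorbance read at 600 nm. MIC taken as the lowest concentration inhibiting growth.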

[4] = test system: Shigella flexneri; assay: Antibacterial activity against Shigella flexneri after 20 hrs by broth microdilution method; format: functional; in short: as §2
[5] = test system: HepG2; assay: Cytotoxic activity against human HepG2 cells by MTT assay; format: functional, cell-based; in short: as §1
[6] = test system: Pseudomonas aeruginosa; assay: Antibacterial activity against Pseudomonas aeruginosa after 20 hrs by broth microdilution method; format: functional; in short: as §2
[7] = test system: Escherichia coli; assay: Antibacterial activity against Escherichia coli after 20 hrs by broth microdilution method; format: functional; in short: as §2
[8] = test system: Bacillus cereus; assay: Antibacterial activity against Bacillus cereus after 20 hrs by broth microdilution method; format: functional; in short: as §2
[9] = test system: Staphylococcus epidermidis; assay: Antibacterial activity against Staphylococcus epidermidis after 20 hrs by broth microdilution method; format: functional; in short: as §2
[10] = test system: Enterococcus faecalis; assay: Antibacterial activity against Enterococcus faecalis after 20 hrs by broth microdilution method; format: functional; in short: as §2
[11] = test system: Salmonella typhimurium; assay: Antibacterial activity against Salmonella typhimurium after 20 hrs by broth microdilution method; format: functional; conditions: Salmonella enterica subsp. enterica serovar Typhimurium; in short: as §2

MIC [3]	MIC [8]	MIC [9]	Structure (SMILES)	Activity [1]	Activity [2]	Activity [3]	Activity [4]	Activity [5]	Activity [6]	Activity [7]	Activity [8]	Activity [9]	Activity [10]	Activity [11]	IC50 [2]	IC50 [1]	IC50 [5]
–	–	–	C/C(=C\C=C\[C@H](O)[C@H](C)O)[C@H](O)[C@H](C)C(=O)O[C@H]1C[C@H](C)C[C@@H]2C=C[C@H](C)[C@](C)(C(=O)[C@H](O)CO)[C@@H]12	inactive	inactive	inactive	inactive	inactive	inactive	inactive	inactive	inactive	inactive	inactive	–	–	–
–	–	–	CC1=CC2=C(CC(C)C(=O)C[C@H](C)O)C(=O)[C@](C)(O)[C@@H](O)C2=CO1 (stereo partly drawn)	inactive	inactive	inactive	inactive	inactive	inactive	inactive	inactive	inactive	inactive	inactive	–	–	–
–	–	–	C[C@H]1C=C[C@H]2C[C@@H](CO)C[C@H](O)[C@@H]2[C@@]1(C)C(=O)[C@H](O)CO	inactive	inactive	inactive	inactive	inactive	inactive	inactive	inactive	inactive	inactive	inactive	–	–	–
0.78 µg/mL (≈ 1.76 µM)	6.25 µg/mL (≈ 14.1 µM)	1.56 µg/mL (≈ 3.51 µM)	CN(C)[C@@H]1C(O)=C(C(N)=O)C(=O)[C@@]2(O)C(O)=C3C(=O)c4c(O)cccc4[C@@](C)(O)[C@H]3C[C@@H]12 [TETRACYCLINE]	–	–	–	–	–	–	–	–	–	–	–	–	–	–
0.78 µg/mL (≈ 2.41 µM)	0.78 µg/mL (≈ 2.41 µM)	0.78 µg/mL (≈ 2.41 µM)	O=C(N[C@H](CO)[C@H](O)c1ccc([N+](=O)[O-])cc1)C(Cl)Cl [CHLORAMPHENICOL]	–	–	–	–	–	–	–	–	–	–	–	–	–	–
100 µg/mL (≈ 191 µM)	100 µg/mL (≈ 191 µM)	100 µg/mL (≈ 191 µM)	CO[C@@H](/C=C/C=C(\C)[C@H](O)[C@H](C)C(=O)O[C@H]1C[C@H](C)C[C@@H]2C=C[C@H](C)[C@](C)(C(=O)[C@H](O)CO)[C@@H]12)[C@@H](C)O	inactive	inactive	–	inactive	inactive	inactive	inactive	–	–	inactive	inactive	–	–	–
–	–	–	C/C(=C\C=C\[C@H](O)[C@@H](C)O)[C@H](O)[C@H](C)C(=O)O[C@H]1C[C@H](CO)C[C@@H]2C=C[C@H](C)[C@](C)(C(=O)CCO)[C@@H]12	inactive	inactive	inactive	inactive	inactive	inactive	inactive	inactive	inactive	inactive	inactive	–	–	–
–	–	–	COc1cccc2c1C(=O)c1c(O)c3c(c(O)c1C2=O)C[C@@](O)(C(=O)CO)C[C@@H]3O[C@H]1C[C@H](N)[C@H](O)[C@H](C)O1 [DOXORUBICIN]	–	–	–	–	–	–	–	–	–	–	–	0.33 µg/mL (≈ 0.607 µM)	–	–
–	–	–	C[C@H]1C=C[C@H]2C[C@@](O)(CO)CC[C@@H]2[C@@]1(C)C(=O)CCO	inactive	inactive	inactive	inactive	inactive	inactive	inactive	inactive	inactive	inactive	inactive	–	–	–
–	–	–	CO[C@@H](/C=C/C=C(\C)[C@H](O)[C@H](C)C(=O)O[C@H]1C[C@H](C)C[C@@H]2C=C[C@H](C)[C@](C)(C(=O)[C@H](O)CO)[C@@H]12)[C@H](C)O	inactive	inactive	inactive	inactive	inactive	inactive	inactive	inactive	inactive	inactive	inactive	–	–	–
–	–	–	CC1=CC2=C(C[C@H](C)C3=CC(=O)CC(C)O3)C(=O)[C@](C)(O)[C@@H](O)C2=CO1 (stereo partly drawn)	inactive	inactive	inactive	inactive	inactive	inactive	inactive	inactive	inactive	inactive	inactive	–	–	–
–	–	–	CC1=CC2=C(C[C@@H](C)C3=CC(=O)CC(C)O3)C(=O)[C@](C)(O)[C@@H](O)C2=CO1 (stereo partly drawn)	inactive	inactive	inactive	inactive	inactive	inactive	inactive	inactive	inactive	inactive	inactive	–	–	–
–	–	–	COc1cc([C@@H]2c3cc4c(cc3[C@@H](O[C@@H]3O[C@@H]5CO[C@@H](C)O[C@H]5[C@H](O)[C@H]3O)[C@H]3COC(=O)[C@H]23)OCO4)cc(OC)c1O [ETOPOSIDE]	–	–	–	–	–	–	–	–	–	–	–	–	0.04 µg/mL (≈ 0.068 µM)	24.3 µg/mL (≈ 41.3 µM)
